Sampled rows, rich in hits. Any-hit rate of the full collection: about 2.3%.
TRPC4 inh = blocks the mouse TRPC4 cation channel. 300,000 compounds, 0.39% hits. Q9QUQ5. B-score at 10 µM. HEK293 TRPC4beta/mu-opioid, DAMGO-evoked Fluo4 calcium flux; active compounds read low;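 active = B-score over 3 SD under the library average, no early fluorescence shift, positive overall ratio signal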
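Material: HEK293 cells with stable TRPC4beta plus mu-opioid receptor expression; probe or stimulus: DAMGO in two steps, submaximal then maximal; technique: Fluo4 calcium fluorescence by kinetic imaging, 5 s 1 Hz baseline; measure: integrated fluorescence ratio relative to baseline, converted to per-well B score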
TRPC4 agonist = TRPC4 (mouse) channel activation; Q9QUQ5; HEK293 TRPC4beta/mu-opioid, Fluo4 calcium fluorescence; active compounds read high; B-score at 10 µM; 310,000 compounds, 0.49% hits; AID 2237;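 active = B-score above 5 SD of library B-scores, and initial fluorescence ratio not above library mean plus 5 SD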;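 note: positive B-score marks a calcium rise read as TRPC4 activation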
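system = HEK293 cells stably co-expressing mouse TRPC4beta and mu-opioid receptor | schedule = Fluo4 dye loading 45 min at room temperature, 110 s recording | measure = B-scored integrated calcium fluorescence ratio | signal = Fluo4 calcium-sensitive dye fluorescence, kinetic, 1 Hz baseline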
TRPC4 potent = TRPC4 (mouse) allosteric potentiation | Q9QUQ5 | HEK293 TRPC4beta/mu-opioid, DAMGO EC20, Fluo-4 Ca2+ flux; active compounds read high | B-score at 10 µM | 310,000 compounds, 0.42% hits | AID 2227;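 active = B-score of calcium response area above 5 SD of library B-scores, with initial fluorescence ratio within 5 SD of library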
TRPC6 activator = activates the mouse TRPC6 cation channel. Q61143. HEK293-TRPC6 membrane potential dye fluorescence; active compounds read high. B-score at 10 µM. 310,000 compounds, 0.13% hits;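 active = B-score of the integrated fluorescence ratio above library mean plus 3 SD, and starting fluorescence ratio within library mean plus 5 SD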;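 note: higher score means more depolarization so channel activation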
Target sequence (Q61143 whole entry, looked up): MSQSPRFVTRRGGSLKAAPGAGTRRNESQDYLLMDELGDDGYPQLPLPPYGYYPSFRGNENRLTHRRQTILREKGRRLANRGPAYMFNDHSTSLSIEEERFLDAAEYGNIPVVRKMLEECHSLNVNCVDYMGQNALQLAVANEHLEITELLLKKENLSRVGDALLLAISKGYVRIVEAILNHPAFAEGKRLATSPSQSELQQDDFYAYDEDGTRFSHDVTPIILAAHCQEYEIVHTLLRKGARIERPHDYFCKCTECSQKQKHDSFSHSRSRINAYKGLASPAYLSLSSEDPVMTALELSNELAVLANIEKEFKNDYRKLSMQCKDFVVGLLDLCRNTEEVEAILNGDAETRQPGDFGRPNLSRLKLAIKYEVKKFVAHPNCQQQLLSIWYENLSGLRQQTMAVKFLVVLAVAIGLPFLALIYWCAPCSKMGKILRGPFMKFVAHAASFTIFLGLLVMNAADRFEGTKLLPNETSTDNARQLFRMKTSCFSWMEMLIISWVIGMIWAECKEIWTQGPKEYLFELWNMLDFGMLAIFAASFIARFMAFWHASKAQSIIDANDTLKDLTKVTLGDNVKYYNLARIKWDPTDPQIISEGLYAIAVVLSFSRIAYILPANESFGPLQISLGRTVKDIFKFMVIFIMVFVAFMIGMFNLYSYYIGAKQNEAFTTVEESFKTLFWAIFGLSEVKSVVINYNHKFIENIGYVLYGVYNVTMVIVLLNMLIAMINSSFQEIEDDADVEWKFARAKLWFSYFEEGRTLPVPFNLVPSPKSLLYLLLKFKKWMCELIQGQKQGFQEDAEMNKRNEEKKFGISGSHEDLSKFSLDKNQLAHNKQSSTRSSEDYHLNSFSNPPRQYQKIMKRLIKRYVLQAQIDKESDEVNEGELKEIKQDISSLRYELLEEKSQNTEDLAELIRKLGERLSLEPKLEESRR
TRPC6 inh = inhibitors of mouse TRPC6 channel. HEK293-TRPC6, membrane potential dye, ACh-evoked depolarization; active compounds read low. B-score at 10 µM. 310,000 compounds, 1.1% hits. AID 2553;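 active = B-score under library mean minus 3 SD, initial fluorescence not abnormally high, positive integrated signal ratio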;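 note: B-score derived from integrated fluorescence ratio over the kinetic read; more negative B-score means stronger inhibition of depolarization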
TRPC4 spec 2 = mouse TRPC4 off-target activity of TRPC6 inhibitors, second screen; shares compounds with TRPC6 inh; HEK293 TRPC4/MOR, membrane potential dye fluorescence; channel activated by saturating DAMGO dose; inhibition, % at 10 µM; 920 compounds, 42% hits; AID 2776;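 active = compounds whose fluorescence signal differed from control wells by over 3 SD, either direction, in both duplicate plates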
TRPC4 spec = mouse TRPC4 off-target activity of TRPC6 inhibitors; shares compounds with TRPC6 inh; HEK293 TRPC4/mu-opioid, membrane potential fluorescence; activity change, negative = inhibition, % at 10 µM; 920 compounds, 61% hits;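 active = rise or fall in signal beyond 3 SD of buffer-only wells in both replicate plates, either sign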;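 note: integrated kinetic ratio of fluorescence range over baseline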
HEK293 MPD ctr 2-1 = second counter-screen for TRPC6 inhibitors: parental HEK293 cells. shares compounds with TRPC6 inh. parental HEK293 membrane potential dye fluorescence; maximal acetylcholine challenge after compound addition. signal change vs control, % at 10 µM. 920 compounds, 31% hits;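 active = membrane potential signal moving either way by over 3 SD of the maximum-effect control, in both duplicate plates, meaning non-specific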
HEK293 MPD ctr-1 = counter-screen for TRPC6 inhibitors: effect in parental HEK293 cells | parental HEK293 membrane potential dye fluorescence | membrane potential signal change, % at 10 µM | 920 compounds, 60% hits | AID 2780 | shares compounds with TRPC6 inh;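 active = membrane potential signal shifting up or down by more than 3 SD of buffer-only wells, on both duplicate plates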
HEK293 MPD ctr-2 = checks TRPC6 modulator effects in parental HEK293 cells | shares compounds with TRPC6 inh | membrane potential dye fluorescence | membrane potential signal change, % at 10 µM | 2,400 compounds, 51% hits | AID 488924;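 active = membrane potential signal moves up or down beyond 5 SD from buffer-only wells, on both duplicate plates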
HEK293 MPD ctr 2-2 = parental HEK293 nonspecific activity of TRPC6 modulators, second screen; AID 488926; 2,400 compounds, 14% hits; membrane potential dye fluorescence; after compound, maximal acetylcholine stimulation; shares compounds with TRPC6 inh; inhibition, % at 10 µM;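 active = membrane potential signal drops by more than 5 SD from the mean control signal, in both duplicate plates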
TRPC4 ctr mod = selectivity of TRPC6 modulators against mouse TRPC4; shares compounds with TRPC6 inh; HEK293 TRPC4/mu-opioid, membrane potential fluorescence; percent change from control (negative = decrease, positive = increase), % at 10 µM; 2,400 compounds, 69% hits; AID 488927;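 active = membrane potential signal moved up or down beyond 5 SD of buffer control wells, in both duplicate plates, actives on both sides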
TRPC4/MOR inh 2 = second selectivity test of TRPC6 modulators against mouse TRPC4; inhibition, % at 10 µM; HEK293 TRPC4/mu-opioid, membrane potential dye fluorescence; stimulated with maximal-effect DAMGO; 2,400 compounds, 55% hits; shares compounds with TRPC6 inh; AID 488928;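 active = drop in membrane potential signal beyond 5 SD of the control wells in both duplicate plates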;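 note: TRPC4 counter screen for TRPC6 hits run under conditions tuned for TRPC6 not TRPC4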
TRPC6 block conf = mouse TRPC6 inhibitor confirmation; shares compounds with TRPC6 inh; 3,300 compounds, 43% hits; AID 488960; HEK293-TRPC6, membrane potential dye, ACh-evoked depolarization; inhibition, % at 10 µM;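 active = fluorescence ratio falls more than 5 SD below the full-stimulation control mean, in both duplicate runs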;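 note: integrated fluorescence ratio of peak minus minimum over baseline after agonist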
TRPC6 act confirm = confirmation of mouse TRPC6 activators; shares compounds with TRPC6 inh; activation, % at 10 µM; 2,800 compounds, 11% hits; HEK293-TRPC6 membrane potential dye fluorescence, FDSS;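 active = ratio signal rise beyond 5 SD above unstimulated control wells' mean, seen in both duplicate runs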
Each line names hits and unclear results; the compound was inactive in the other large screens (follow-up assays come after a bar, where shown).

CCOC(=O)c1nn(-c2ccc(C)cc2)c(=O)cc1OCC(=O)N1CCN(c2ccccc2)CC1	none
Nc1ccc(N(CCO)CCO)cc1	none
CCN(CC)CCCNc1oc(-c2cccc(Cl)c2)nc1C#N	TRPC6 inh -6.1 | HEK293 MPD ctr-2 inactive | HEK293 MPD ctr 2-2 inactive | TRPC4 ctr mod inactive | TRPC4/MOR inh 2 34% | TRPC6 block conf 54% | TRPC6 act confirm inactive
COc1ccc2oc(C(=O)OCC(=O)Nc3cc(S(=O)(=O)N4CCOCC4)ccc3OC)c(C)c2c1	none
COc1ccc(CCNC(=S)c2ccccc2)cc1OC	none
O=C(CCc1ccccc1)NC1CCCc2ccccc21 (stereo not given)	TRPC6 inh -7.5 | TRPC4 spec 2 inactive | TRPC4 spec 6.5% | HEK293 MPD ctr 2-1 inactive | HEK293 MPD ctr-1 5.4% | TRPC6 block conf inactive | TRPC6 act confirm inactive
CCC(C)Nc1nc(-c2ccccn2)nc2ccccc12 (stereo not given)	TRPC6 inh -5.2 | HEK293 MPD ctr-2 -274% | HEK293 MPD ctr 2-2 inactive | TRPC4 ctr mod -40% | TRPC4/MOR inh 2 53% | TRPC6 block conf inactive | TRPC6 act confirm inactive
CN1CCN(CC#CCC(O)(c2ccccc2)C2CCCC2)CC1 (stereo not given)	none
Clc1ccc(OCCCCCN2CCCC2)c(Br)c1	TRPC6 inh -5.13 | HEK293 MPD ctr-2 121.0% | HEK293 MPD ctr 2-2 inactive | TRPC4 ctr mod 22.0% | TRPC4/MOR inh 2 33.5% | TRPC6 block conf inactive
CCC(C)(C)NC(=O)C(c1ccccc1)N(Cc1cccs1)C(=O)Cn1nnc2ccccc21 (stereo not given)	TRPC6 activator 14.9 | HEK293 MPD ctr-2 119.0% | HEK293 MPD ctr 2-2 inactive | TRPC4 ctr mod 33.5% | TRPC4/MOR inh 2 inactive | TRPC6 block conf inactive | TRPC6 act confirm 44.5%
O=C(COC(=O)c1ccc(F)c(S(=O)(=O)N2CCOCC2)c1)NCc1ccco1	none
COc1ccc(S(=O)(=O)N2CCN(C(=O)c3cccc(Cl)c3)CC2)cc1	TRPC6 inh -5.6 | HEK293 MPD ctr-2 inactive | HEK293 MPD ctr 2-2 inactive | TRPC4 ctr mod 12% | TRPC4/MOR inh 2 inactive | TRPC6 block conf 56%
O=C(c1cccc(F)c1)N1CCN(c2cccc(Cl)c2)CC1	TRPC6 inh -16 | TRPC4 spec 2 inactive | TRPC4 spec 5.7% | HEK293 MPD ctr 2-1 inactive | HEK293 MPD ctr-1 2.7% | TRPC6 block conf 59% | TRPC6 act confirm inactive
CC(C)COc1ccc(C(=O)OC2CC(C)(C)OCC2CN(C)C)cc1 (stereo not given)	TRPC6 activator 13.9 | HEK293 MPD ctr-2 300.0% | HEK293 MPD ctr 2-2 inactive | TRPC4 ctr mod 46.5% | TRPC4/MOR inh 2 41.5% | TRPC6 block conf inactive | TRPC6 act confirm 135.5%
CC[n+]1c(/C=C(/C)SC)sc2ccccc21	TRPC6 inh -7.5 | HEK293 MPD ctr-2 -275% | HEK293 MPD ctr 2-2 82% | TRPC4 ctr mod -48% | TRPC4/MOR inh 2 52% | TRPC6 block conf 67% | TRPC6 act confirm inactive
O=c1c(Cc2ccc(F)cc2)c(O)ccn1Cc1ccc(F)cc1	none
NCCCCCc1nnc(SCc2ccc(Cl)cc2Cl)o1	TRPC6 inh -6.18 | HEK293 MPD ctr-2 inactive | HEK293 MPD ctr 2-2 inactive | TRPC4 ctr mod 13.5% | TRPC4/MOR inh 2 53.0% | TRPC6 block conf inactive
COc1ccc(C2Nc3ccc(Br)cc3C(c3ccccc3)N2CC(=O)O)cc1 (stereo not given)	none
CCOC(=O)c1c(NC(C)=O)sc2c1CCN(Cc1ccccc1)C2	TRPC6 inh -5.3 | HEK293 MPD ctr-2 -198% | HEK293 MPD ctr 2-2 inactive | TRPC4 ctr mod -34% | TRPC4/MOR inh 2 39% | TRPC6 block conf inactive | TRPC6 act confirm inactive
CCCN(CCC)CCCOC(=O)c1ccc(Cl)cc1Cl	none
COC(=O)c1ccccc1NC(=O)CN1CCc2ccccc2C1	none
Cc1ccc(-c2csc(=Nc3cccnc3)n2CCCn2ccnc2)cc1C	TRPC6 inh -5.4 | HEK293 MPD ctr-2 106% | HEK293 MPD ctr 2-2 inactive | TRPC4 ctr mod 15% | TRPC4/MOR inh 2 65% | TRPC6 block conf 44%
Nc1ccccc1C(=O)NC1CCCNC1=O (stereo not given)	none
COc1ccc(-n2c(O)c(/C=N/NS(=O)(=O)c3ccc(C)cc3)c3ccccc3c2=O)cc1OC	TRPC6 activator 29 | HEK293 MPD ctr-2 242% | HEK293 MPD ctr 2-2 inactive | TRPC4 ctr mod 11% | TRPC4/MOR inh 2 inactive | TRPC6 block conf inactive | TRPC6 act confirm 96%
c1cc2c3c(cccc3c1)C(N1CCOCC1)=N2	TRPC6 inh -6.83 | HEK293 MPD ctr-2 -198.0% | HEK293 MPD ctr 2-2 inactive | TRPC4 ctr mod -129.0% | TRPC4/MOR inh 2 83.5% | TRPC6 block conf 52.0% | TRPC6 act confirm inactive
COc1ccc(-c2cc(C#N)nc(N3CCN(C)CC3)n2)cc1	none
Cn1c(=O)c(=O)n(C)c2cc(N3CCOCC3)c(NS(=O)(=O)c3ccc(Br)cc3)cc21	none

Screening results (PubChem)
